Data: ChEMBL document CHEMBL1132728, “Inhibition of Escherichia coli glucosamine synthetase by novel electrophilic analogues of glutamine--comparison with 6-diazo-5-oxo-norleucine” (Bioorg Med Chem Lett, 2000)

Key:
[1] = Steady-state inactivation rate constant for inactivation of Escherichia coli glucosamine synthetase was determined
Outline: (§1)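 E. coli glucosamine synthetase was preincubated 15 min at 37 °C in 100 mM potassium phosphate, pH 7.5, with 10 mM fructose-6-phosphate and 50 mM KCl, then inhibitor was added. Timed aliquots were diluted 40-fold into the same buffer with 6 mM L-glutamine, and residual activity was read by colorimetric glutamate assay. The ln(residual activity)-versus-time plot gave t1/2, and kobs = ln2/t1/2. kobs versus [I] was fitted by Kitz–Wilson to give k+2 and Ki.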

[2] = Second order rate constant ([…]) was determined; outline: as §1
Escherichia coli [3] = assay: Limiting rate constant for inactivation of Escherichia coli glucosamine synthetase was determined; outline: as §1
[4] = Second order rate constant ([…]) was determined; No inhibition at 200 uM
[5] = Steady-state inactivation rate constant for inactivation of Escherichia coli glucosamine synthetase was determined; No inhibition at 200 uM
Escherichia coli [6] = assay: Limiting rate constant for inactivation of Escherichia coli glucosamine synthetase was determined; No inhibition at 200 uM
[7] = Second order rate constant ([…]) with Escherichia coli glucosamine synthetase; outline: as §1

Row | SMILES | Ki [1] [nM] | K+2/Ki [2] [M⁻¹ s⁻¹] | K+2 (Escherichia coli [3]) [min⁻¹] | K+2/Ki [4] | Ki [5] | K+2 (Escherichia coli [6]) | K+2/Ki [7] [M⁻¹ s⁻¹]
1 | N[C@@H](CCC(=O)CBr)C(=O)O | 2700 | 2500 | 0.4 | – | – | – | –
2 | N[C@@H](CCC(=O)CCl)C(=O)O | 62500 | 50 | 0.19 | – | – | – | –
3 | CC(=[N+]=[N-])C(=O)CC[C@H](N)C(=O)O | 1100 | 333 | 0.02 | – | – | – | –
4 | N#CCC[C@H](N)C(=O)O | – | – | – | No inhibition | No inhibition | No inhibition | –
5 | [N-]=[N+]=CC(=O)CC[C@H](N)C(=O)O [6-DIAZO-5-OXO-L-NORLEUCINE] | 9500 | – | 0.7 | – | – | – | 1170
6 | C[S+](C)CC(=O)CC[C@H](N)C(=O)O | 370 | 5330 | 0.12 | – | – | – | –
